Source: PubChem (Broad Institute)
Statin myotox sup – suppressors of statin myotoxicity in C2C12 myotubes, primary screen, cell-based, single point, plate reader; C2C12 myotubes + simvastatin, ATP luminescence, 48 h; scaled: DMSO 0, geranylgeraniol control 100; rescue of ATP level, % at 7.49 µM; actives 0.78% (n = 330,000); AID 602340, 2012;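 active = mean ATP rescue above about 67%, or every replicate alone reaching that limit, limit read from the data, passing the limit was not always enough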;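 note: myotubes were challenged with 10 µM simvastatin during compound exposure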
Cneo AK release – Cryptococcus neoformans cell lysis inducers, primary screen, AK release luminescence, single concentration | C. neoformans lysis, adenylate kinase release luminescence, 4 h; normalised: neutral wells 0, clomiphene wells 100 | lysis activity, % at 15 µM | actives 0.2% (n = 360,000) | AID 651654, 2012;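 active = mean lysis activity across replicates of at least 80%, whatever share of replicates individually reach that level; inactive = mean lysis activity below 80%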
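Test system: log-phase Cryptococcus neoformans yeast cells; Quantity: yeast cell density of 5 × 10^6 cells/mL; Buffer or medium: YPD; Doses: single compound concentration per well; Timing: 4 h at 37 °C static, read 1 h later; Measured by: AK luminescence; Read-out basis: lysis from increased AK signal; Control set: Clomiphene as positive control.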
S100A4 inh HTS – inhibitors of S100A4-myosin IIA peptide binding, primary screen, biochemical, fluorescence polarization, TAMRA-MyoIIA peptide | Protein S100-A4 (Homo sapiens), P26447 | inhibition, % at 10.7 µM | actives 0.14% (n = 360,000);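 active = mean inhibition of at least 70% across replicates, with every replicate also reaching that level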
Target sequence (P26447 whole entry, looked up): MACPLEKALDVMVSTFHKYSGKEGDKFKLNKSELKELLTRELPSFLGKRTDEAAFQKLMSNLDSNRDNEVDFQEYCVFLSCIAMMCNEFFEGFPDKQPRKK
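Assay system: human S100A4 monomer with TAMRA-labelled myosin IIA peptide / Buffer or medium: Calcium-containing HEPES buffer, pH 7.2 / Reagent: TAMRA-labelled myosin IIA heavy-chain peptide probe, 5 nM / Compound: one dose per compound / Timing: polarization read 5 min after assay mix addition, stable 5–60 min / Benchmarks: neutral control DMSO, positive control TFP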
PGC1a acetyl inh – inhibitors of PGC1a acetylation signal, primary screen, cell-based, U2OS, AlphaScreen, inhibitor mode; AlphaScreen anti-acetyl-lysine; with virally co-expressed GCN5 acetyltransferase; AID 651687, 2012; actives 0.17% (n = 350,000); inhibition, % at 15.6 µM;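 active = every replicate shows inhibition of at least 40%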
rRNA inh HTS – reduced GFP signal of wild-type E. coli, primary screen, bacterial rRNA inhibitor project, GFP/RFP fluorescence, OD600, single point | E. coli WT GFP vs humanized-ribosome RFP mutants, 24 h; stronger effect = lower value; DMSO median 0, no signal -100 | GFP signal change (wild-type ribosome), % (test concentration not listed) | actives 1.6% (n = 350,000);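 active = significant combined selectivity score with lowered wild-type GFP, culture density cut under 30%, mutant RFP and density less affected; inactive = any of these conditions unmet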
SIRT5 inh – SIRT5 desuccinylase inhibitors, primary screen, biochemical, fluorescence imaging, single point, set 5. NAD-dependent protein deacylase sirtuin-5, mitochondrial (Homo sapiens), Q9NXA8. Purified SirT5, succinyl-peptide AMC, trypsin-coupled fluorescence. inhibition, % at 15 µM. actives 1.1% (n = 330,000). AID 652115, 2013; in the data active = inhibition above about 15%
Target sequence (Q9NXA8 whole entry, looked up): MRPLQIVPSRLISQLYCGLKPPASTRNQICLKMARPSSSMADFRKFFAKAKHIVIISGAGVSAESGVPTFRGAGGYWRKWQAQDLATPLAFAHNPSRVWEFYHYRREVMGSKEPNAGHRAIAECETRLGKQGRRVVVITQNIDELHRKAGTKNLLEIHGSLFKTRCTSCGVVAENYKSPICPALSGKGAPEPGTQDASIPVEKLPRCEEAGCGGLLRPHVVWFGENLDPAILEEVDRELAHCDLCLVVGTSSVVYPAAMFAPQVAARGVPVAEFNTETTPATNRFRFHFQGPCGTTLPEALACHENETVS
Numbers stand for hits; n = inactive; x = not tested or not shown. Hits are enriched below; roughly 3% of the tested compounds scored in any of these assays.

SMILES	Statin myotox sup	Cneo AK release	S100A4 inh HTS	PGC1a acetyl inh	rRNA inh HTS	SIRT5 inh
CCC(=O)N1CCC2(CC1)CN(C(=O)c1ccccn1)[C@H](CO)c1c2c2ccc(OC)cc2n1C	x	x	x	n	n	x
CCOC(=O)C1CCN(C(=O)c2cc3c(=O)n4cccc(C)c4nc3s2)CC1	n	n	n	x	-19	n
O=C(COc1ccc(F)cc1)c1c(O)cc(O)cc1O	n	n	n	n	n	n
COc1ccc(S(=O)(=O)Nc2ccc3c(c2)C(=O)N([C@@H](C)CO)C[C@@H](C)[C@@H](CN(C)S(=O)(=O)c2ccc(Cl)cc2)OCCCC[C@H](C)O3)cc1	x	n	n	n	n	21
C[C@H](CO)N1C[C@H](C)[C@@H](CN(C)Cc2cccnc2)Oc2cc(C#CC3CCCC3)ccc2S1(=O)=O	n	n	n	n	n	15
COCC(=O)N(C)C[C@@H]1Oc2cc(-c3ccncc3)ccc2S(=O)(=O)N([C@H](C)CO)C[C@H]1C	n	n	n	n	n	n
NS(=O)(=O)c1ccc(CCNC(=O)C(=O)c2c[nH]c3ccccc23)cc1	x	x	n	x	-22.0	n
CC1=Nc2ccc(C)cc2/C1=C/c1c(N)n2c(S(=O)(=O)C(C)C)nsc2nc1=O	n	x	n	n	n	19
C[C@H]1CN([C@@H](C)CO)C(=O)Cc2cc(NS(=O)(=O)c3ccc(Cl)cc3)ccc2O[C@H]1CN(C)CC1CCCCC1	n	n	n	n	x	x
Cc1noc(C)c1CSc1nc2sc(C)c(C)c2c(=O)n1C1CCCC1	n	n	n	x	n	34.9
C[C@H](CO)N1C[C@H](C)[C@@H](CN(C)S(=O)(=O)c2cn(C)cn2)OCCCC[C@H](C)Oc2ccc(NC(=O)CCC(F)(F)F)cc2C1=O	n	n	n	x	n	n
CCN(CC)S(=O)(=O)c1cc(NS(=O)(=O)c2cccc(Cl)c2Cl)ccc1C	x	n	n	x	-38	n
COCCNC(=O)c1ccc(-c2cn[nH]c2)c2ccoc12	n	n	n	n	n	n
C[C@@H]1CCCCO[C@@H](CN(C)C(=O)C2CCCCC2)[C@H](C)CN([C@@H](C)CO)C(=O)c2cc(NC(=O)Nc3ccc(F)cc3)ccc2O1	x	n	n	n	n	19
COc1cccc(C#Cc2cnc3c(c2)C(=O)N([C@H](C)CO)C[C@H](C)[C@H](CN(C)C(=O)C2CCC2)O3)c1	n	n	n	n	n	n
O=C1NC(=O)/C(=C/c2ccc(-c3cc(C(=O)O)ccc3Cl)o2)S1	n	n	n	x	n	26
C[C@H]1CN([C@@H](C)CO)S(=O)(=O)c2ccc(C#CC(C)(C)O)cc2O[C@H]1CN(C)C	n	n	n	n	n	n
CC(C)CC#Cc1ccc2c(c1)O[C@@H](CN(C)C(=O)c1cccc(F)c1)[C@@H](C)CN([C@H](C)CO)S2(=O)=O	n	n	n	n	n	n
O=C(COc1ccccc1)N1CCN(S(=O)(=O)c2cccs2)CC1	n	n	x	n	x	x
Cc1ccccc1OCCNC(=O)CNC(=O)c1ccccc1O	x	n	n	n	-27	n
COc1ccccc1-c1cc(C(=O)NN)[nH]n1	x	n	n	n	-20.4	n
